INS promoter inh – TRM-6 insulin promoter activity inhibition; inhibition, % at 2 µM; TRM-6 cells (human fetal islet line), insulin promoter-eGFP reporter, imaging; reporter expression induced with tamoxifen; actives 0.9% (n = 130,000); AID 1273;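 active = inhibition above the mean plus 3 SD, with well images judged a real hit on visual review, cut at about 60% in these data, passing the limit was not always enough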
HMGR II inh – blocks class II HMG-CoA reductase of Enterococcus faecalis; inhibition, % at 10 µM; purified E. faecalis HMGR, NADPH absorbance 340 nm kinetic; actives 0.41% (n = 190,000);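 active = inhibition above a set limit, the median over all tested compounds plus 3 SD, cut at about 9.5% in these data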;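 note: enzyme runs in reverse so mevalonate oxidation gives rising NADPH absorbance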
Yeast lifespan up – extends the lifespan of yeast | S. cerevisiae growth with nicotinamide, OD615; deaD strain in restrictive glucose medium | actives 0.68% (n = 130,000) | inhibition of the nicotinamide effect, % at 10 µM | AID 775;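 active = inhibition above a set limit, placed 3 SD over the median of all compounds, cut at about 26% in these data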
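assay system = DeaD-strain S. cerevisiae | buffer or medium = restrictive glucose medium | reagent = 1.5 mM nicotinamide | compound = 10 µM single point, 0.25% DMSO | incubation = 48 h compound exposure at 30 °C, humidified | signal = OD615 measurement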
Yeast growth inh – reduces growth of yeast BB579 in restrictive medium | S. cerevisiae BB579 growth, OD615, 48 h | actives 0.51% (n = 140,000) | AID 804 | inhibition, % at 10 µM;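 active = inhibition above a set limit, 3 SD over the mean compound inhibition, cut at about 44% in these data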
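Test system: DeaD yeast strain BB579 / Buffer or medium: restrictive glucose-based CSMM-D medium / Doses: single 10 µM dose / Schedule: 4 h cell preincubation, 48 h compound exposure, 30 °C humidified / Technique: culture absorbance at 615 nm / Controls: amphotericin B positive control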
RAM network inh – yeast RAM network inhibition; S. cerevisiae dse1pr::URA3 reporter, 5-FOA growth OD615, 2 d; analog-sensitive cbk1-as2 kinase mutant strain; inhibition, % at 50 µM; actives 1.8% (n = 190,000);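 active = inhibition above a set limit, 3 SD over mean compound inhibition, cut at about 8.4% in these data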;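 note: inhibition rescues growth on 5-FOA so higher OD means more RAM inhibition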
Numbers stand for hits. Only some compounds are listed: those with a hit (about 3.7% of all), similar ones and a draw of the others.

Results for CC(=O)Nc1nc2ccccc2n1CCN1CCOCC1 ?
INS promoter inh: inactive; HMGR II inh: inactive; Yeast growth inh: inactive; RAM network inh: inactive

How did COc1ccc(C(=O)N2CCN(c3ccccn3)CC2)cc1[N+](=O)[O-] do in these assays?
HMGR II inh: inactive; RAM network inh: inactive

What do the screens show for `COc1cc(/C=N/NC(=O)C2CCN(CC(O)COCc3ccccc3)CC2)ccc1O` (stereo not given)?
HMGR II inh: inactive; RAM network inh: inactive

Results for CC(C)(C)n1nnnc1C(c1cccs1)N(Cc1ccccc1)Cc1ccco1 (stereo not given) ?
INS promoter inh: inactive; HMGR II inh: inactive; Yeast lifespan up: inactive; Yeast growth inh: inactive; RAM network inh: 9.6

Results for CSc1nc2ccccc2n1CC(=O)Nc1ccc(C)c(C)c1 ?
INS promoter inh: inactive; HMGR II inh: inactive; Yeast lifespan up: inactive; Yeast growth inh: inactive; RAM network inh: inactive

How did CCOC(=O)C1=C(NC(=S)NC(=O)c2ccccc2)c2ccccc2CC1(C)CC (stereo not given) do in these assays?
INS promoter inh: inactive; HMGR II inh: inactive; Yeast lifespan up: inactive; Yeast growth inh: inactive; RAM network inh: 11

What do the screens show for `COc1ccc(C)cc1NC(=O)CSc1nnc(COc2ccccc2)n1Cc1ccco1`?
HMGR II inh: inactive; Yeast lifespan up: inactive; Yeast growth inh: inactive; RAM network inh: 9.5

Results for O=C(c1cccc2ccccc12)C1CCCN(C(=O)c2ccc(N3CCOCC3)cc2)C1 (stereo not given) ?
INS promoter inh: inactive; HMGR II inh: inactive; RAM network inh: inactive

Results for CCC(=O)NCc1c(C)c(C)n(Cc2ccccc2)c1-n1cccc1 ?
INS promoter inh: inactive; HMGR II inh: inactive; RAM network inh: inactive

How did COc1ccc(S(=O)(=O)N[C@@H](C)C(=O)OCC(=O)Nc2cc3oc4ccccc4c3cc2OC)cc1 do in these assays?
INS promoter inh: inactive; HMGR II inh: inactive; Yeast lifespan up: inactive; Yeast growth inh: inactive; RAM network inh: 9.6

How did CC(C)c1ccccc1NC(=O)COC(=O)CCN1C(=O)/C(=C\C=C\c2ccccc2)SC1=S do in these assays?
INS promoter inh: inactive; HMGR II inh: inactive; Yeast lifespan up: inactive; Yeast growth inh: inactive; RAM network inh: inactive

What do the screens show for `CSc1nc2ncc3c(n2n1)CC(C)(C)CC3=O`?
INS promoter inh: inactive; HMGR II inh: 9.9; RAM network inh: inactive

What do the screens show for `O=C1c2ccccc2-c2onc3ccc(NCCCn4ccnc4)c1c23`?
INS promoter inh: inactive; HMGR II inh: inactive; Yeast lifespan up: 80; Yeast growth inh: inactive; RAM network inh: 38

How did CC(C)=C1SC(N2CCN(c3ccc(Cl)cc3)CC2)=NC1=O do in these assays?
INS promoter inh: 71; HMGR II inh: inactive; RAM network inh: inactive

What do the screens show for `CS(=O)(=O)N1CCC(C(=O)Nc2cc(Cl)cc(Cl)c2)CC1`?
INS promoter inh: inactive; HMGR II inh: inactive; RAM network inh: inactive

Results for O=C(c1ccc(COc2c(F)c(F)cc(F)c2F)o1)N1CCN(c2ccccc2)CC1 ?
INS promoter inh: inactive; HMGR II inh: inactive; Yeast growth inh: inactive; RAM network inh: 11.3

What do the screens show for `COc1ccc(C(=O)C2CCCN(C(=O)/C=C/c3ccccn3)C2)c(C)c1` (stereo not given)?
HMGR II inh: inactive; RAM network inh: inactive

What do the screens show for `O=C(CSc1nnc(-c2ccccc2F)n1CCc1ccccc1)Nc1ccc2[nH]c(=O)[nH]c2c1`?
INS promoter inh: inactive; HMGR II inh: inactive; Yeast lifespan up: inactive; Yeast growth inh: inactive; RAM network inh: 9.0

Results for CN1C(=S)SC(C)(C)C1NO (stereo not given) ?
INS promoter inh: inactive; HMGR II inh: inactive; Yeast lifespan up: inactive; Yeast growth inh: inactive; RAM network inh: inactive

Results for CC(C(=O)Nc1cc([N+](=O)[O-])ccc1Cl)N1CCN(c2ccc(O)cc2)CC1 (stereo not given) ?
INS promoter inh: 72; HMGR II inh: inactive; Yeast lifespan up: inactive; Yeast growth inh: inactive; RAM network inh: inactive

What do the screens show for `O=C(CCn1c(=O)c2ccccc2n(Cc2ccccc2)c1=O)NCc1ccc2c(c1)OCO2`?
INS promoter inh: inactive; HMGR II inh: inactive; Yeast lifespan up: inactive; Yeast growth inh: inactive; RAM network inh: inactive

Results for Cc1cccc(C(=O)N[C@H](C(=O)OCC(=O)NC(=O)c2cccn2C)C(C)C)c1 ?
INS promoter inh: inactive; HMGR II inh: inactive; Yeast lifespan up: inactive; Yeast growth inh: inactive; RAM network inh: inactive

What do the screens show for `COc1ccc(Cc2nc(C(=O)Nc3ccccc3)cs2)cc1`?
INS promoter inh: inactive; HMGR II inh: inactive; Yeast lifespan up: inactive; Yeast growth inh: inactive; RAM network inh: inactive

Results for COc1cc2c(cc1NC(=O)CSc1ccccc1)oc1ccccc12 ?
INS promoter inh: inactive; HMGR II inh: inactive; Yeast lifespan up: inactive; Yeast growth inh: inactive; RAM network inh: 11

Results for Nc1nc2c(Cl)ccc(Cl)c2s1 ?
HMGR II inh: inactive; RAM network inh: inactive

How did Cn1c(O)c(N=NC(=S)Nc2ccccc2F)c2cc(S(=O)(=O)N3CCOCC3)ccc21 do in these assays?
HMGR II inh: inactive; RAM network inh: inactive

How did Cc1nnc(NC(=O)CSc2ccc(-c3ccccn3)nn2)s1 do in these assays?
HMGR II inh: inactive; RAM network inh: inactive

Results for C=CCOC(=O)C1=C[C@H](C2CCCCC2)[C@@H](CCCO)[C@H](OCC)O1 ?
HMGR II inh: inactive; RAM network inh: inactive

How did CCCCn1[nH]c(-c2ccccc2)cc1=O do in these assays?
INS promoter inh: inactive; HMGR II inh: inactive; Yeast lifespan up: 32; Yeast growth inh: inactive; RAM network inh: inactive

What do the screens show for `CC(C)(Oc1ccc(Cl)cc1)C(=O)NC1=NN(c2ccccc2)C(=O)C1`?
HMGR II inh: inactive; Yeast lifespan up: inactive; Yeast growth inh: 96; RAM network inh: inactive

How did COC(=O)c1ccccc1NC(=S)NC(=O)COc1ccccc1Cl do in these assays?
INS promoter inh: inactive; Yeast lifespan up: inactive; Yeast growth inh: inactive; RAM network inh: inactive

Results for CCCCCC1CC1C(=O)N/N=C/c1ccc(N(C)C)cc1 (stereo not given) ?
HMGR II inh: inactive; Yeast lifespan up: 41.7; Yeast growth inh: inactive; RAM network inh: inactive

How did O=C(Nc1ccc2nc(-c3ccccc3)[nH]c2c1)c1cccs1 do in these assays?
INS promoter inh: 77; HMGR II inh: inactive; Yeast lifespan up: inactive; Yeast growth inh: inactive; RAM network inh: inactive

How did C=CCN1C(=O)C2(NNc3ccccc3O2)c2ccccc21 (stereo not given) do in these assays?
INS promoter inh: inactive; HMGR II inh: inactive; Yeast lifespan up: inactive; Yeast growth inh: inactive; RAM network inh: inactive

What do the screens show for `CCc1cccc(C)c1NC(=S)NCc1ccc2[nH]c(C)cc2c1`?
INS promoter inh: 70.7; HMGR II inh: inactive; Yeast lifespan up: inactive; Yeast growth inh: 53.7; RAM network inh: inactive

How did COc1cc(C(=O)NNC(=O)Nc2ccc([N+](=O)[O-])cc2)cc(OC)c1OC do in these assays?
INS promoter inh: inactive; HMGR II inh: inactive; RAM network inh: inactive

How did CC(C)(C)NC(=O)c1cccc(NC(=O)c2ccc(NC(=O)c3ccco3)cc2)c1 do in these assays?
INS promoter inh: 100; HMGR II inh: inactive; Yeast lifespan up: inactive; Yeast growth inh: inactive; RAM network inh: inactive

Source: PubChem (several laboratories)
